Source: ChEMBL document CHEMBL2331405, “Benzanilide-Biphenyl Replacement: A Bioisosteric Approach to Quinoline Carboxamide-Type ABCG2 Modulators” (ACS Med Chem Lett, 2013)

Assays:
[1] = Half life in NMRI nu/nu mouse plasma at 3 mM by RP-HPLC analysis; assay type: ADME, cell-free
[2] = system: Plasma; experiment: Stability in NMRI nu/nu mouse plasma at 3 mM measured within 30 mins by RP-HPLC analysis; assay type: ADME, cell-free; settings: 0.5 h, 3000 µM
[3] = target: T1, ABCG2 (Homo sapiens, UniProt Q9UNQ0); experiment: Inhibition of ABCG2 in human MCF7/Topo cells at 70 to 100 uM after 2 hrs by Hoechst 33342 microplate assay relative to 10 uM fumitremorgin; assay type: cell-based; settings: probe Hoechst 33342, read-out: Imax
T1 sequence (Q9UNQ0 whole entry): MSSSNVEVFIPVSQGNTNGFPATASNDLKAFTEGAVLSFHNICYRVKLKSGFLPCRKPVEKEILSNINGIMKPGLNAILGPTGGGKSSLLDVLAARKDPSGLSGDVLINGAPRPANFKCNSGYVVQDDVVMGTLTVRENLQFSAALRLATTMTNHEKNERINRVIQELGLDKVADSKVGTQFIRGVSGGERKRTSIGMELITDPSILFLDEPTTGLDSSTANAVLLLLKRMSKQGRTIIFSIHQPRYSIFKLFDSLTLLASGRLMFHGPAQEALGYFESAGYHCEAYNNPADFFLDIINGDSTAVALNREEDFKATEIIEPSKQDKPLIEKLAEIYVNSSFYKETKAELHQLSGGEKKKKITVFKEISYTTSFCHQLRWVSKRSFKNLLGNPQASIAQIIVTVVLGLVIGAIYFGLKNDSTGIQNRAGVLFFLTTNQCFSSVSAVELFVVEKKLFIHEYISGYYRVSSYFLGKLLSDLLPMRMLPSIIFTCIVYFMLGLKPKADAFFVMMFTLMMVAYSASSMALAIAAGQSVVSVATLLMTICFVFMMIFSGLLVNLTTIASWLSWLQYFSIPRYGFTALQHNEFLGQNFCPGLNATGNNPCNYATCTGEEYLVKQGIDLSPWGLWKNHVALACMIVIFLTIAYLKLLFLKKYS

[4] = target: T2, Broad substrate specificity ATP-binding cassette transporter ABCG2 (Homo sapiens, UniProt Q9UNQ0); experiment: Inhibition of ABCG2 in human MCF7/Topo cells after 2 hrs by Hoechst 33342 microplate assay; assay type: cell-based; settings: for inhibition (INH): human, mcf7/topo, 2 h
T2 sequence (Q9UNQ0 whole entry): T1 sequence (Q9UNQ0 whole entry)

[5] = target: ABCB1 (Homo sapiens, UniProt P08183); experiment: Inhibition of ABCB1 in human KBV1 cells after 10 mins by Calcein-AM microplate assay relative to 1 uM tariquidar; assay type: cell-based; settings: probe calcein-AM
In short: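 Microplate calcein-AM assay in ABCB1-overexpressing Kb-V1 cells. Maximal inhibition is expressed as a percentage of the maximal response to tariquidar at 1 μM. Means ± SEM come from two to three independent experiments, each run in triplicate.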

[6] = target: T3, ATP-dependent translocase ABCB1 (Homo sapiens, UniProt P08183); experiment: Inhibition of ABCB1 in human KBV1 cells after 10 mins by Calcein-AM microplate assay; assay type: cell-based
[7] = target: T3, ATP-dependent translocase ABCB1; experiment: Inhibition of ABCB1 in human KBV1 cells up to 100 uM after 10 mins by Calcein-AM microplate assay; assay type: cell-based; settings: kbv1, 10 min
In short: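 Microplate calcein-AM efflux assay in ABCB1-overexpressing Kb-V1 cells. Values are means ± SEM from two to three independent experiments, each run in triplicate.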

[8] = target: T1, ABCG2; experiment: Ratio of compound IC50 to elacridar IC50 for ABCG2 in human MCF7/Topo cells after 2 hrs by Hoechst 33342 microplate assay; assay type: cell-based; settings: probe Hoechst 33342, read-out: Ratio IC50

Sequence of ABCB1 (P08183 whole entry): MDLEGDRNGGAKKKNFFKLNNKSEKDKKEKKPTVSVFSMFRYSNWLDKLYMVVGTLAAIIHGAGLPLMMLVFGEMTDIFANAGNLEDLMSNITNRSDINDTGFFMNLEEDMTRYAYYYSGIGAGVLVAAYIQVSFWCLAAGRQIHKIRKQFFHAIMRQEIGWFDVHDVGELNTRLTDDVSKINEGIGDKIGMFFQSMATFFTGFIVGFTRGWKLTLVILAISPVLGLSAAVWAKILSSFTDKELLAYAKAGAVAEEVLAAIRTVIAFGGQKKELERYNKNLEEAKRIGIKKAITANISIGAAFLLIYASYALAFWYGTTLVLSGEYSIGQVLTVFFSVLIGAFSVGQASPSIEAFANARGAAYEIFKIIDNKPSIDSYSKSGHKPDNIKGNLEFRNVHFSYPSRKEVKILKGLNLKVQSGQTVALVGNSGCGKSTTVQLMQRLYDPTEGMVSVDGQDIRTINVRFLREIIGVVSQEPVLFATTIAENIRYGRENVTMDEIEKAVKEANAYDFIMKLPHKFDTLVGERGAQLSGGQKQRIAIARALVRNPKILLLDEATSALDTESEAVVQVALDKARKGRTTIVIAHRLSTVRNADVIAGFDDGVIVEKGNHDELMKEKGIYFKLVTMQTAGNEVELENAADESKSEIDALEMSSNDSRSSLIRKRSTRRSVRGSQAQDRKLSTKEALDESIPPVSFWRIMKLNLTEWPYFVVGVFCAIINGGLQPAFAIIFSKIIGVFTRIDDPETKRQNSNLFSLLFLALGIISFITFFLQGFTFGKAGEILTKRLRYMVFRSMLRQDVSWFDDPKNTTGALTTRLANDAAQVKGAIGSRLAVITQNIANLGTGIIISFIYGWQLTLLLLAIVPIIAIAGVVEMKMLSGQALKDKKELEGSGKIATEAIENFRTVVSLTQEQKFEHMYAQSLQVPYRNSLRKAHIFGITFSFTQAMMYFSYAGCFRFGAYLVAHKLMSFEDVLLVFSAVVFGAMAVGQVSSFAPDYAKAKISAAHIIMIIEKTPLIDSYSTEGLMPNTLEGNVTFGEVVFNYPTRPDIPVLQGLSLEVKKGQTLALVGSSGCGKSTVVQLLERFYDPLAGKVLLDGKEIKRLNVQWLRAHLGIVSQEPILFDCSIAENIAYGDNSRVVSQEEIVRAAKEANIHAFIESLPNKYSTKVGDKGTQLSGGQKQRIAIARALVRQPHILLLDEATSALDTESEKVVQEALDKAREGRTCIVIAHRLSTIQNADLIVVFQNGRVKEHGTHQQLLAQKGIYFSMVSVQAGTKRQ
T3 sequence (P08183 whole entry): as above

| SMILES | half-life at 3000 µM [1] | Stability [2] | Emax at 2 h [3] | IC50 [4] | inhibition at 10 min [5] | IC50 [6] | inhibition (INH) [4] | inhibition (INH) [7] | selectivity ratio at 2 h [8] |
| --- | --- | --- | --- | --- | --- | --- | --- | --- | --- |
| COCCOCCOCCOc1cc2c(cc1OCCOCCOCCOC)CN(CCc1ccc(-c3ccc(C(=O)OC)c(NC(=O)c4ccc5ccccc5n4)c3)cc1)CC2 | 24 h | – | 112% | 0.544 µM | 50% | 5.99 µM | Dose-dependent effect | – | – |
| COC(=O)c1ccc(-c2ccc(CN3CCc4cc(OC)c(OC)cc4C3)cc2)cc1NC(=O)c1ccc2ccccc2n1 | 24 h | – | 87% | 0.943 µM | – | – | – | Not Active | – |
| COC(=O)c1ccc(-c2ccc(CN3CCc4cc(OC)c(OC)cc4C3)cc2)cc1NC(=O)c1ccc2ncccc2c1 | 24 h | – | 92% | 1.54 µM | – | 10.9 µM | – | – | – |
| COC(=O)c1ccc(-c2ccc(CCN3CCc4ccccc4C3)cc2)cc1NC(=O)c1ccc2ccccc2n1 | 24 h | – | 90% | 1.1 µM | – | – | – | Not Active | – |
| COC(=O)c1ccc(-c2ccc(CCN3CCc4cc(OC)c(OC)cc4C3)cc2)cc1NC(=O)c1ccc2ccccc2n1 | 24 h | – | 126% | 3.21 µM | – | – | – | Not Active | – |
| COC(=O)c1ccc(-c2ccc(CN3CCc4ccccc4C3)cc2)cc1NC(=O)c1ccc2ccccc2n1 | 24 h | – | 85% | 1.46 µM | – | – | – | Not Active | – |
| COC(=O)c1ccc(-c2ccc(CN3CCc4ccccc4C3)cc2)cc1NC(=O)c1ccc2ncccc2c1 | 24 h | – | 94% | 0.641 µM | – | 4.49 µM | – | – | – |
| COc1cc2c(cc1OC)CN(CCc1ccc(NC(=O)c3cc(OC)c(OC)cc3NC(=O)c3cnc4ccccc4c3)cc1)CC2 | – | – | 69% | – | – | – | Dose-dependent effect | – | 4 |
| COc1cc2c(cc1OC)CN(CCc1ccc(NC(=O)c3cccc4c(=O)c5cccc(OC)c5[nH]c34)cc1)CC2 | – | – | 63% | – | – | – | – | – | – |
| COc1ccc2c3c([nH]c2c1)[C@H](CC(C)C)N1C(=O)[C@H](CCC(=O)OC(C)(C)C)NC(=O)[C@@H]1C3 | – | – | – | – | – | – | – | Not Active | – |
| COC(=O)c1ccc(C(=O)Nc2ccc(CCN3CCc4cc(OC)c(OC)cc4C3)cc2)cc1NC(=O)c1ccc2ccccc2n1 | 0.167 h | Unstable | 63% | 0.065 µM | – | – | Dose-dependent effect | – | – |
| COc1ccc2c3c([nH]c2c1)[C@H](C=C(C)C)N1C(=O)[C@@H]2CCCN2C(=O)[C@@H]1C3 [FUMITREMORGIN] | – | – | 100% | 0.731 µM | – | – | – | – | – |

The next lines start with results.

| half-life at 3000 µM [1] | Stability [2] | Emax at 2 h [3] | IC50 [4] | inhibition at 10 min [5] | IC50 [6] | inhibition (INH) [4] | inhibition (INH) [7] | SMILES | selectivity ratio at 2 h [8] |
| --- | --- | --- | --- | --- | --- | --- | --- | --- | --- |
| 0.167 h | Unstable | – | – | – | – | – | – | COCCOCCOCCOc1cc2c(cc1OC)CCN(CCc1ccc(NC(=O)c3ccc(C(=O)OC)c(NC(=O)c4ccc5ccccc5n4)c3)cc1)C2 | – |
| 24 h | – | 98% | 0.76 µM | 50% | 5.42 µM | – | – | COCCOCCOCCOc1cc2c(cc1OC)CCN(CCc1ccc(-c3ccc(C(=O)OC)c(NC(=O)c4ccc5ccccc5n4)c3)cc1)C2 | – |
| 24 h | – | 114% | 1.03 µM | – | – | – | Not Active | COCCOCCOCCOc1cc2c(cc1OC)CN(Cc1ccc(-c3ccc(C(=O)OC)c(NC(=O)c4ccc5ccccc5n4)c3)cc1)CC2 | – |
| 24 h | – | 67% | 0.237 µM | – | 18 µM | – | – | COCCOCCOCCOc1cc2c(cc1OC)CN(Cc1ccc(-c3ccc(C(=O)OC)c(NC(=O)c4ccc5ncccc5c4)c3)cc1)CC2 | – |
| 24 h | – | 109% | 0.591 µM | 20% | 1.23 µM | Dose-dependent effect | – | COCCOCCOCCOc1cc2c(cc1OC)CCN(Cc1ccc(-c3ccc(C(=O)OC)c(NC(=O)c4ccc5ccccc5n4)c3)cc1)C2 | – |
| 24 h | – | 103% | 0.839 µM | – | – | – | Not Active | COCCOCCOCCOc1cc2c(cc1OCCOCCOCCOC)CN(Cc1ccc(-c3ccc(C(=O)OC)c(NC(=O)c4ccc5ccccc5n4)c3)cc1)CC2 | – |
